In ChEMBL document CHEMBL4513216, “Probing the Open Global Health Chemical Diversity Library for Multistage-Active Starting Points for Next-Generation Antimalarials” (ACS Infect Dis, 2020):

Experiment: Toxicity liver stage against HepG2, at 10uM
Type: cell-based
Parameters: test concentration 10 uM, cell line HepG2-A16-CD81EGFP
Conditions: human, HepG2-A16-CD81EGFP cells; read-out: INHIBITION
In short: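 Uninfected HepG2-A16-CD81EGFP cells, 3 × 10^3 per well, 1536-well, plated on prespotted compound at 10 μM final, parasite-free screening media added to match infected plates; puromycin 10 μM positive, DMSO 0.5% negative; run in parallel with 48 h PbLuc assay at 37 °C, 5% CO2; viability by CellTiter-Glo luminescence, normalized to controls.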

Compound	cytotoxicity at 10 µM [%]
Fc1cccc(-c2c[nH]c([C@@H]3COCCN3C3CCOCC3)n2)c1	-1.31
Cc1ccc(CNC2(Cc3cc(CC(C)C)on3)COC2)o1	-2.07
CS(=O)(=O)N1CCN2C(=O)N(C3CCOCC3)C[C@H]2C1	5.76
CC(=O)N[C@H]1C[C@@H](c2nc(-c3ccc4c(c3)OCO4)no2)N(C)C1	-2.92
COCC(=O)N1CCC2(CCC(C(=O)N3CCCC3)O2)CC1 (stereo unspecified)	-1.63
Cc1cccc(CN2CCC3(CCN(c4ncccn4)C3)C2=O)c1 (stereo unspecified)	1.44
CN(C)CCN1CCC2(CCN(C(=O)c3cccnc3)CC2)C1=O	2.61
O=C(Cc1ccsc1)NC1CCc2c(ccc(=O)n2CC2CC2)C1 (stereo unspecified)	8.88
O=C(c1ccnnc1)N1CCCn2nnc(COCC3CC3)c2C1	7.95
COCCN1Cc2ccnn2CC(COCc2cccnc2)C1 (stereo unspecified)	-131
CNC(=O)c1cc2c(nc1NCC(C)C)CCN(S(=O)(=O)N(C)C)CC2	-151
Cc1cccc(Cl)c1NC(=O)Cn1cc(C(=O)O)ccc1=O	-1.35
CN(C)S(=O)(=O)N1CCC(Oc2ccc(C#N)cn2)CC1	4.16
CCC1=N[C@@]2(CC[C@@H]3CN(C(=O)NCC(C)C)C[C@@H]32)C(=O)N1CC(C)C	-3.64
CCN1C(=O)C2(CCOCC2)c2cc(NC(=O)c3ccco3)ccc21	-10.3
O=C(c1ccc2[nH]ccc2c1)N1CCn2cnc(COCC3CC3)c2C1	5.22
Cc1c(CCC(=O)Nc2ccc(Cl)cn2)cnn1C	0.678
CCCn1ncc2c(C(=O)NC(C)Cn3cccn3)cc(C3CC3)nc21 (stereo unspecified)	-8.97
CCn1nccc1CNC(=O)C1CC1	-12.2
COc1ccc(-c2cc3cccn(CC(=O)N4CCOCC4)c-3n2)cc1	-7.26
O=C(C1CCCC1)N1CCOC(c2nc(-c3ncccn3)no2)C1 (stereo unspecified)	-2.3
COc1ccc(-c2cc(C3CCN(C(C)=O)CC3)ccn2)cc1	-5.05
CNC(=O)c1ccc(C2CN(C(=O)c3coc(C)n3)CCO2)nc1 (stereo unspecified)	-7.69

Compound	cytotoxicity at 10 µM [%]
CN(C)C(CNS(=O)(=O)c1cnn(C)c1)c1cccc(F)c1 (stereo unspecified)	5.66
CC(SCCNS(=O)(=O)c1cnn(C)c1)c1cccc(F)c1 (stereo unspecified)	17.3
CC(=O)N1CCN(CCCSCc2ccccc2)CC1	1.64
Cc1cc(NC(=O)Cn2ccc(=O)c3ccccc32)[nH]n1	-146
CCNC(=O)CCC(=O)NCC1(O)CCC(C(C)(C)C)CC1 (stereo unspecified)	5.55
CN(C)CCN(Cc1ccccc1)C(=O)CN1CCCNC1=O	1.42
COCCC1(CNC(=O)Nc2ccc(-n3nccn3)cc2)CCC1	-2.99
N#Cc1csc(CNCCOc2ncccc2Cl)c1	8.01
O=C(c1csc(-c2ccco2)n1)N(CC1CCOC1)C1CC1 (stereo unspecified)	-2.72
CC(NC(=O)c1cccc(CN2CCN(C)CC2)c1)c1nccs1 (stereo unspecified)	-4.28
COC(=O)CCC(=O)NC(C)Cc1ccccc1Br (stereo unspecified)	-6.66
CN1CCN(CCCNC(=O)C2CCCCC2)CC1	-1.82
O=C(NCc1ccc2c(c1)OCCO2)N1CCC(CO)CC1	-4.62
O=C(NCc1cc(Cl)ccn1)NCc1ccco1	8.5
C[S+]([O-])c1nncn1CC(=O)c1ccc2c(c1)CCC2 (stereo unspecified)	-1.88
COc1ccc(F)cc1C(=O)Nc1nnc(C)s1	11.1
COc1ccc(C(=O)O)c(OCC(=O)NC(C)c2ccc(F)cc2)c1 (stereo unspecified)	1.65
Cc1cc(NC(=O)c2ccc(F)cc2Cl)n(C)n1	-77.5
COc1cc(Cl)c(NCc2c(C)noc2C)cc1OC	8.77
Cc1nc(CNC(=O)NC2CCCN(c3ncccn3)C2)cs1 (stereo unspecified)	-140
CCC(=O)Nc1ccc2c(ccn2CCOC)c1	3.54
COCCOc1ncccc1C(=O)N1CCCn2ncnc21	-2.98
O=S(=O)(c1ccc(Cl)cc1)N1CCC(OCc2ccccn2)C1 (stereo unspecified)	1.48

Compound	cytotoxicity at 10 µM [%]
O=C(NCc1ccncc1)N1CCSCC1c1ccc(Cl)cc1 (stereo unspecified)	1.6
CSc1ccc(NC(=O)NCC(O)C2CC2)cc1F (stereo unspecified)	6.32
O=C(COc1ccccc1)N1CCCC1c1ccc[nH]1 (stereo unspecified)	-0.575
COc1ccc(C(=O)CCc2nc(C3CC3)no2)cc1	-2.31
Cc1ccc(OCc2nc(CNCCn3cccn3)cs2)cc1	0.979
CCOC(=O)N1CCN(C(=O)Cc2c(C)nc(C)[nH]c2=O)CC1	-6.31
COc1cc(C)c(NC(=O)CCn2cccc2)cc1OC	1.61
CC(C)n1ncc2c1NC(=O)C(C#N)C21CCCC1 (stereo unspecified)	-4.1
NC(=O)CN(C(=O)Cc1cccc(C(F)(F)F)c1)C1CCCC1	3.71
CCC(C)CNc1ccc2oc(COC)nc2c1 (stereo unspecified)	-22.4
O=C(NCc1nnc2n1CCC2)N(Cc1ccco1)C1CC1	-6.11
COCCn1nc(C(=O)N2CCCC2c2cccc(F)c2)ccc1=O (stereo unspecified)	-5.5
CN(C)C(=O)N1CCN(CCn2nc3ccccn3c2=O)CC1	0.562
CCCS(=O)(=O)N1Cc2nccn2CC(Cn2cncn2)C1 (stereo unspecified)	-0.158
CC(=O)N1CC[C@@H]2O[C@H](C(=O)Nc3nc(C)cs3)C[C@@H]21	4.62
Cn1ccc(-c2cc(C(=O)N3CCC(C(N)=O)CC3)c3ccccn23)n1	-105
COc1ccc2c(c1)OCC(C(=O)NCc1nc3c(s1)CCCC3)C2 (stereo unspecified)	-4.29
CN(Cc1nc(Cc2cccc(F)c2)no1)C1CCOCC1	2.79
Cc1nc[nH]c1CN1CCN(C(=O)CN2CCCC2)[C@H]2CS(=O)(=O)C[C@H]21	-7.21
CCn1nc(C)c(CCNC(=O)C2CCCN(C3CCCC3)C2)c1C (stereo unspecified)	-9.34
O=S(=O)(N1CCOCC1)N1CCOC(CCc2ccccc2)C1 (stereo unspecified)	-2.55
Cc1n[nH]c(C)c1Sc1ccccc1NC(=O)N1CCCC(C(N)=O)C1 (stereo unspecified)	-7.59
COc1ccc(OCc2nc(C(=O)NCCN3CCOCC3)co2)cc1	1.87

Compound	cytotoxicity at 10 µM [%]
CSCc1noc(CNS(=O)(=O)c2cccc(C(=O)NC3CC3)c2)n1	-2.51
Cn1ccnc1CN(CCO)C(=O)c1cnc2ccccc2c1	1.39
COc1ccnc(CN2CCC(O)(c3ccc(C)cn3)CC2)c1OC	-138
CN1C(=O)CC(C(=O)O)C12CCN(c1ccc3ccccc3n1)CC2 (stereo unspecified)	1.21
CC(C)CCC1=NC2(CCN(C(=O)N3CCN(C)CC3)CC2)C(=O)N1	-6.08
Cc1csc(CCNC(=O)C2CCN(CC(N)=O)CC2)n1	-5.26
CC[C@@H](CO)NC(=O)c1coc(COc2ccc(OC)cc2)n1	15
Cc1cc(C(=O)N2CCC(c3nccn3CCCN(C)C)CC2)no1	-12.4
Cc1cc(C2CCCN(C(=O)Cc3csc(C(C)C)n3)C2)n[nH]1 (stereo unspecified)	-7.27
CC(=O)Nc1nc(CN2CCn3c(nnc3C(C)C)C2)cs1	-2.17
CC(=O)N(C)CC(=O)NCC1CCN(c2cc(Cl)ccc2C)C1 (stereo unspecified)	-8.77
c1csc(-c2nc(CNCCn3cccn3)cs2)c1	-7.36
COC(=O)c1ccc(N2CCN(C(=O)c3cnccn3)C(C)C2)cc1 (stereo unspecified)	-12.9
Cc1ccc(-n2ncc(C(=O)NCC3CCS(=O)(=O)C3)c2C)cc1 (stereo unspecified)	-9.01
O=C(NCc1ccccc1F)NCC(O)c1cccc(F)c1 (stereo unspecified)	-2.95
O=C(c1ccc(Cn2cccc2)cc1)N1CCN(CCO)CC1	-3.69
Cc1nc(CCNC(=O)NCc2cccc(N(C)C)n2)cs1	12
FC(F)(F)c1cccc(CNc2nccc(C(F)(F)F)n2)c1	-19
O=C1COc2cc(C(=O)N3CCCC(n4cccn4)C3)ccc2N1 (stereo unspecified)	-22.6
COCCN1CCN(CC(O)c2ccc(OC(F)(F)F)cc2)CC1 (stereo unspecified)	-22.1
Cc1ccc(CNc2cc(N3CCCC3CO)ncn2)s1 (stereo unspecified)	-2.9
CCc1nccn1C1CCCN(C(=O)Cc2cn3ccsc3n2)C1 (stereo unspecified)	-23
O=C(CCc1ccsc1)N1CCCCC1Cn1cccn1 (stereo unspecified)	-5.78

Compound	cytotoxicity at 10 µM [%]
O=C(CNCCn1cccn1)NCC1(c2ccccc2)CCCC1	-5.92
Cc1cnn(CC2CCCN2C(=O)c2csc(C3CC3)n2)c1 (stereo unspecified)	-17.8
Cc1cc(NC(=O)CCN2CCn3c(nnc3C3CC3)C2)no1	7.11
CC(Cn1cccn1)NCc1nc(-c2cccs2)no1 (stereo unspecified)	-8.7
Cc1csc(N2CCN(C(=O)Cc3ccc(C)s3)CC2)n1	-7.05
CNc1cc2c(nn1)CCN(C(=O)c1ccc(-n3nccc3C)cc1)C2	-5.44
CC1CCCN(Cc2c(C3CC3)n(CC(=O)N(C)C)c3ncccc23)C1 (stereo unspecified)	4.04
c1cnc(NC2COC3(CCN(Cc4cccs4)CC3)C2)nc1 (stereo unspecified)	0.603
CCN1CCC2(CN(C(C)=O)CC23CCN(CC2CC2)CC3)C1=O (stereo unspecified)	3.94
COCCN1CCC2(CC1)CN(C(=O)c1cccs1)CCO2	-14.1
O=C(c1cc[nH]n1)N1CC[C@@H]2CN(Cc3ccccc3)S(=O)(=O)[C@@H]2CC1	4.35
CCOCC(=O)N1CC[C@H]2OCC[C@@]2(COc2ncccc2F)C1	-152
COc1ccc(CN2CC[C@@H](O)[C@@H]2Cc2ccccc2)cc1	4.49
c1ccc(OCc2n[nH]c3c2CN(CC2CC2)C3)nc1	7.49
CS(=O)(=O)NC[C@H]1OC[C@H]2CN(Cc3ccsc3)CC[C@H]21	5.29
O=C([C@H]1C[C@H]2OCC[C@H]2N(C(=O)c2ccncc2)C1)N1CCCC1	4.76
Cc1nc(CN2CCC3(CCN(c4ncc(F)cn4)C3)C2=O)cs1 (stereo unspecified)	3.61
Cc1ccc2c(c1)CN(C(=O)c1ccncc1)C(CN(C)C)CO2 (stereo unspecified)	-13.5
CCC(=O)Nc1cccc(OCC(=O)N[C@@H]2C[C@@H]3CC[C@H]2C3)c1	-1.03
